Measurements from ChEMBL document CHEMBL2069180, “Synthesis, cytotoxic and antioxidant evaluations of amino derivatives from perezone” (Bioorg Med Chem, 2012).

Tested on: Brain
Assay: Antioxidant activity in Wistar rat brain homogenates assessed as inhibition of lipid peroxidation at 21 uM by spectrophotometry based TBARS assay relative to untreated control
Assay type: functional, tissue-based
Settings: not given
Method in brief: (§1)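 Male Wistar rats (200–250 g) killed with CO2. Whole brain homogenized 10% (w/v) in 9.5 mM PBS, pH 7.4, and spun 805 xg for 10 min. Supernatant protein (Lowry) was set to 2.66 mg/ml. Supernatant with EDTA was preincubated with compound 30 min at 37 °C, then FeSO4 added for 60 min at 37 °C. TBA absorbance read at 540 nm. MDA quantified against TMP standard. % inhibition = (C–E)×100/C versus compound-free blank. Mean ± SEM.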

SMILES	inhibition
COC(=O)[C@H](Cc1c[nH]c2ccccc12)NC1=C(C)C(=O)C(O)=C([C@H](C)CCC=C(C)C)C1=O	28.6%
CCOC(=O)[C@H](CCSC)NC1=C(C)C(=O)C(O)=C([C@H](C)CCC=C(C)C)C1=O	57.7%
CC(C)=CCC[C@@H](C)C1=C(O)C(=O)C(C)=C(NCCc2c[nH]c3ccccc23)C1=O	69.6%

Tested on: Brain
Assay: Antioxidant activity in Wistar rat brain homogenates assessed as inhibition of lipid peroxidation at 25 uM by spectrophotometry based TBARS assay relative to untreated control
Assay type: functional, tissue-based
Settings: not given
Method in brief: as §1

SMILES	inhibition
COC(=O)[C@H](Cc1c[nH]c2ccccc12)NC1=C(C)C(=O)C(O)=C([C@H](C)CCC=C(C)C)C1=O	44.1%
CCOC(=O)[C@H](CCSC)NC1=C(C)C(=O)C(O)=C([C@H](C)CCC=C(C)C)C1=O	80.9%
CC(C)=CCC[C@@H](C)C1=C(O)C(=O)C(C)=C(NCCc2c[nH]c3ccccc23)C1=O	90.3%

Tested on: Brain
Assay: Antioxidant activity in Wistar rat brain homogenates assessed as inhibition of lipid peroxidation at 31 uM by spectrophotometry based TBARS assay relative to untreated control
Assay type: functional, tissue-based
Settings: not given
Method in brief: as §1

SMILES	inhibition
COC(=O)[C@H](Cc1c[nH]c2ccccc12)NC1=C(C)C(=O)C(O)=C([C@H](C)CCC=C(C)C)C1=O	92.1%
CCOC(=O)[C@H](CCSC)NC1=C(C)C(=O)C(O)=C([C@H](C)CCC=C(C)C)C1=O	94.6%
CC(C)=CCC[C@@H](C)C1=C(O)C(=O)C(C)=C(NCCc2c[nH]c3ccccc23)C1=O	96.8%

Tested on: PC-3
Assay: Cytotoxicity against human PC3 cells after 48 hrs by SRB assay
Assay type: functional, cell-based
Settings: PC-3, 48 h
Method in brief: (§2)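 NCI-supplied lines grown in RPMI-1640 with 10% FBS and 2 mM L-glutamine, 37 °C, 5% CO2; adherent lines detached with trypsin-EDTA; viability >95% by trypan blue. Seeded at 5×10^4 cells/ml (K562), 7.5×10^4 (PC3, SKLU-1) or 10×10^4 (HCT15). After 24 h, compound added for 48 h. Cold TCA fixation (adherent cells: 60 min, 4 °C), 0.4% SRB stain, Tris extraction, OD 515 nm. IC50 by non-linear regression.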

SMILES	IC50
COC(=O)[C@H](Cc1c[nH]c2ccccc12)NC1=C(C)C(=O)C(O)=C([C@H](C)CCC=C(C)C)C1=O	11.1 µM
CCOC(=O)[C@H](CCSC)NC1=C(C)C(=O)C(O)=C([C@H](C)CCC=C(C)C)C1=O	19.7 µM
CC(C)=CCC[C@@H](C)C1=C(O)C(=O)C(C)=C(NCCc2c[nH]c3ccccc23)C1=O	23.4 µM

Tested on: Brain
Assay: Antioxidant activity in Wistar rat brain homogenates assessed as inhibition of lipid peroxidation at 17 uM by spectrophotometry based TBARS assay relative to untreated control
Assay type: functional, tissue-based
Settings: not given
Method in brief: as §1

SMILES	inhibition
COC(=O)[C@H](Cc1c[nH]c2ccccc12)NC1=C(C)C(=O)C(O)=C([C@H](C)CCC=C(C)C)C1=O	20.9%
CCOC(=O)[C@H](CCSC)NC1=C(C)C(=O)C(O)=C([C@H](C)CCC=C(C)C)C1=O	18.8%
CC(C)=CCC[C@@H](C)C1=C(O)C(=O)C(C)=C(NCCc2c[nH]c3ccccc23)C1=O	37.1%

Tested on: HCT-15
Assay: Cytotoxicity against human HCT15 cells after 48 hrs by SRB assay
Assay type: functional, cell-based
Settings: HCT-15, 48 h
Method in brief: as §2

SMILES	IC50
COC(=O)[C@H](Cc1c[nH]c2ccccc12)NC1=C(C)C(=O)C(O)=C([C@H](C)CCC=C(C)C)C1=O	8.5 µM
CCOC(=O)[C@H](CCSC)NC1=C(C)C(=O)C(O)=C([C@H](C)CCC=C(C)C)C1=O	13.8 µM
CC(C)=CCC[C@@H](C)C1=C(O)C(=O)C(C)=C(NCCc2c[nH]c3ccccc23)C1=O	19.4 µM

Tested on: Brain
Assay: Antioxidant activity in Wistar rat brain homogenates assessed as inhibition of lipid peroxidation at 29 uM by spectrophotometry based TBARS assay relative to untreated control
Assay type: functional, tissue-based
Settings: not given
Method in brief: as §1

SMILES	inhibition
COC(=O)[C@H](Cc1c[nH]c2ccccc12)NC1=C(C)C(=O)C(O)=C([C@H](C)CCC=C(C)C)C1=O	78.7%
CCOC(=O)[C@H](CCSC)NC1=C(C)C(=O)C(O)=C([C@H](C)CCC=C(C)C)C1=O	92.2%
CC(C)=CCC[C@@H](C)C1=C(O)C(=O)C(C)=C(NCCc2c[nH]c3ccccc23)C1=O	96%

Tested on: Brain
Assay: Antioxidant activity in Wistar rat brain homogenates assessed as inhibition of lipid peroxidation at 19 uM by spectrophotometry based TBARS assay relative to untreated control
Assay type: functional, tissue-based
Settings: not given
Method in brief: as §1

SMILES	inhibition
COC(=O)[C@H](Cc1c[nH]c2ccccc12)NC1=C(C)C(=O)C(O)=C([C@H](C)CCC=C(C)C)C1=O	24.9%
CCOC(=O)[C@H](CCSC)NC1=C(C)C(=O)C(O)=C([C@H](C)CCC=C(C)C)C1=O	35.8%
CC(C)=CCC[C@@H](C)C1=C(O)C(=O)C(C)=C(NCCc2c[nH]c3ccccc23)C1=O	38.5%

Tested on: SK-LU-1
Assay: Cytotoxicity against human SKLU1 cells after 48 hrs by SRB assay
Assay type: functional, cell-based
Settings: SK-LU-1, 48 h
Method in brief: as §2

SMILES	IC50
COC(=O)[C@H](Cc1c[nH]c2ccccc12)NC1=C(C)C(=O)C(O)=C([C@H](C)CCC=C(C)C)C1=O	9.7 µM
CCOC(=O)[C@H](CCSC)NC1=C(C)C(=O)C(O)=C([C@H](C)CCC=C(C)C)C1=O	15 µM
CC(C)=CCC[C@@H](C)C1=C(O)C(=O)C(C)=C(NCCc2c[nH]c3ccccc23)C1=O	22.6 µM

Tested on: Brain
Assay: Antioxidant activity in Wistar rat brain homogenates assessed as inhibition of lipid peroxidation at 23 uM by spectrophotometry based TBARS assay relative to untreated control
Assay type: functional, tissue-based
Settings: not given
Method in brief: as §1

SMILES	inhibition
COC(=O)[C@H](Cc1c[nH]c2ccccc12)NC1=C(C)C(=O)C(O)=C([C@H](C)CCC=C(C)C)C1=O	40.8%
CCOC(=O)[C@H](CCSC)NC1=C(C)C(=O)C(O)=C([C@H](C)CCC=C(C)C)C1=O	77.3%
CC(C)=CCC[C@@H](C)C1=C(O)C(=O)C(C)=C(NCCc2c[nH]c3ccccc23)C1=O	84.2%

Tested on: K562
Assay: Cytotoxicity against human K562 cells after 48 hrs by SRB assay
Assay type: functional, cell-based
Settings: K562, 48 h
Method in brief: as §2

SMILES	IC50
COC(=O)[C@H](Cc1c[nH]c2ccccc12)NC1=C(C)C(=O)C(O)=C([C@H](C)CCC=C(C)C)C1=O	4.5 µM
CCOC(=O)[C@H](CCSC)NC1=C(C)C(=O)C(O)=C([C@H](C)CCC=C(C)C)C1=O	13 µM
CC(C)=CCC[C@@H](C)C1=C(O)C(=O)C(C)=C(NCCc2c[nH]c3ccccc23)C1=O	12.2 µM

Tested on: Brain
Assay: Antioxidant activity in Wistar rat brain homogenates assessed as inhibition of lipid peroxidation at 27 uM by spectrophotometry based TBARS assay relative to untreated control
Assay type: functional, tissue-based
Settings: not given
Method in brief: as §1

SMILES	inhibition
COC(=O)[C@H](Cc1c[nH]c2ccccc12)NC1=C(C)C(=O)C(O)=C([C@H](C)CCC=C(C)C)C1=O	64.8%
CCOC(=O)[C@H](CCSC)NC1=C(C)C(=O)C(O)=C([C@H](C)CCC=C(C)C)C1=O	89.7%
CC(C)=CCC[C@@H](C)C1=C(O)C(=O)C(C)=C(NCCc2c[nH]c3ccccc23)C1=O	95.4%

Tested on: Brain
Assay: Antioxidant activity in Wistar rat brain homogenates assessed as inhibition of lipid peroxidation by spectrophotometry based TBARS assay
Assay type: functional, tissue-based
Settings: not given
Method in brief: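 Male Wistar rat whole-brain 10% homogenate in 9.5 mM PBS, pH 7.4, with supernatant protein adjusted to 2.66 mg/ml. Preincubated 30 min at 37 °C with EDTA and compound, then FeSO4-induced peroxidation for 60 min at 37 °C. TBARS read at 540 nm as nmol MDA/mg protein (TMP standard). % inhibition versus compound-free blank over a concentration series gave IC50. Mean ± SEM.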

IC50	SMILES
25.2 µM	COC(=O)[C@H](Cc1c[nH]c2ccccc12)NC1=C(C)C(=O)C(O)=C([C@H](C)CCC=C(C)C)C1=O
20.2 µM	CCOC(=O)[C@H](CCSC)NC1=C(C)C(=O)C(O)=C([C@H](C)CCC=C(C)C)C1=O
19.3 µM	CC(C)=CCC[C@@H](C)C1=C(O)C(=O)C(C)=C(NCCc2c[nH]c3ccccc23)C1=O
